# Screening data deposited in PubChem by Broad Institute.
# S100A4 inh HTS: inhibitors of S100A4-myosin IIA peptide binding, primary screen, biochemical, fluorescence polarization, TAMRA-MyoIIA peptide | 360,000 compounds, 0.14% hits | inhibition, % at 10.7 µM;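 active = mean inhibition of at least 70% across replicates, with every replicate also reaching that level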
# Target sequence (P26447 whole entry, looked up): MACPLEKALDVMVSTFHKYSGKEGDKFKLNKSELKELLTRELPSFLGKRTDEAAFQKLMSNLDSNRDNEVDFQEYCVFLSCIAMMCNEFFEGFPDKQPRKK
#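 Material: S100A4 monomer (human). Medium: Calcium-containing HEPES buffer, pH 7.2. Probe or stimulus: labelled myosin peptide probe, 5 nM. Compound dosing: one concentration per compound. Timing: polarization read 5 min after assay mix addition, stable 5–60 min. Benchmarks: DMSO as neutral control, TFP as positive control.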
# RAD52 inh: RAD52 DNA annealing inhibitors, primary screen, biochemical, FRET, single point, set 2; inhibition, % at 18.7 µM; DNA repair protein RAD52 homolog (Homo sapiens), P43351; recombinant RAD52 DNA annealing, FRET fluorescence; AID 651710, 2012; 360,000 compounds, 0.46% hits;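 active = every replicate showing at least 50% inhibition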
# Target sequence (P43351 whole entry, looked up): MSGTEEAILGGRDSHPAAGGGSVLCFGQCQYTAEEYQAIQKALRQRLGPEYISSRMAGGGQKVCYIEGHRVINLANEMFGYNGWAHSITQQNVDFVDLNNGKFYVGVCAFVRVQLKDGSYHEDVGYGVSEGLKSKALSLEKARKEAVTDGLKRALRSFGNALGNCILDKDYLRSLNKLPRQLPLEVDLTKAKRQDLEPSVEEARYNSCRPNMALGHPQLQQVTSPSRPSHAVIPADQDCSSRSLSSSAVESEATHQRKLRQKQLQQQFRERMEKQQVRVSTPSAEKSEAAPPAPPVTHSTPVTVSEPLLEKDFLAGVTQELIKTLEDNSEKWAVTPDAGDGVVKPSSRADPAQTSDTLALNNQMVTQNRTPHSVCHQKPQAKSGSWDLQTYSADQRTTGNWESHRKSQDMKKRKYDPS
# RAD54 branch: inhibitors of human RAD54 branch migration, primary screen, biochemical, fluorescence, single point; 360,000 compounds, 0.14% hits; inhibition, % at 10.4 µM; DNA repair and recombination protein RAD54-like (Homo sapiens), Q92698; RAD54 Holliday junction branch migration, FAM/BHQ fluorescence;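 active = mean normalized replicate activity at least 40 and at least half of replicates scoring 40 or more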;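 note: 0% = median of neutral control wells and 100% = median of positive control wells; inhibitors cause a drop in the FAM fluorescence signal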
# dFosB activator: activators of delta FosB homodimer, primary screen, biochemical, fluorescence polarization, TAMRA-CDK5 oligo, single point; AID 493131, 2011; 340,000 compounds, 0.99% hits; activation, % at 25 µM; purified delta FosB; percent of positive-control signal above neutral wells;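 active = mean activation above about 17%, with every replicate also reaching it, limit read from the data, passing the limit was not always enough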
# AF4-AF9 inh: inhibitors of AF4 peptide binding to AF9, primary screen, biochemical, AlphaScreen, biotin-AF4 peptide, FLAG-AF9, single point. inhibition, % at 10 µM. 350,000 compounds, 0.47% hits. AID 651704, 2012;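 active = every replicate reaching a set inhibition limit, whatever the replicate mean, cut at about 25% in these data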;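 note: 0% = plate neutral control median and 100% = total signal loss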
# The depositor's hits bear a star; x = no result given; ! = a repeat was not active. Hits are enriched below; roughly 1.5% of the tested compounds scored in any of these assays.
SMILES,S100A4 inh HTS,RAD52 inh,RAD54 branch,dFosB activator,AF4-AF9 inh
CCC(=O)N1CC(=O)N2[C@H](CO)[C@H](c3ccc(C#CCc4ccccc4)cc3)[C@H]2C1,-14,-8,x,x,-6
C[C@@H]1CN([C@@H](C)CO)C(=O)c2cc(NC(=O)Nc3ccc(F)cc3)ccc2O[C@@H](C)CCCCO[C@H]1CN(C)C(=O)Cc1ccccc1,-5,28,2,x,-1
CN(C)CCCN1c2ccc(O)cc2Sc2ccc(Cl)cc21,3,49,28,x,51*
CCc1nnc(NC(=O)Cn2c(=O)oc3ccccc32)s1,x,x,2,6,x
Cc1cc(OC(=O)c2cc([N+](=O)[O-])ccc2Cl)c([N+](=O)[O-])c(=O)[nH]1,8,-4,-20,0,47*
CN(CCc1ccccc1)C(=O)c1ccc(NC(=O)Cc2ccc(NC(=O)C3CCN(C(=O)C4CCC4)CC3)cc2)cc1,-2,-13,-11,-15,28*
Cc1ccc(Cn2ccc(NC(=O)c3noc4c3CCc3ccccc3-4)n2)cc1,x,x,x,3,x
COc1ccc(-c2ccc(C3[C@@H]4CN(C(=O)Nc5cccc(F)c5)C[C@H]3N4)cc2)cc1 (stereo partly specified),0,84*,x,x,8
COc1ccc(CN(C)C[C@@H]2Oc3ccc(NS(=O)(=O)c4cn(C)cn4)cc3CC(=O)N([C@H](C)CO)C[C@H]2C)cc1,-30,-4,-2,x,0
CCCNC(=O)Nc1ccc2c(c1)C(=O)N(C)[C@H]1CC[C@H](CC(=O)NCCCN(C)C)O[C@H]1CO2,1,10,-1,x,-1
O=C(Nc1cccc(CNCCc2c[nH]c3ccccc23)c1)c1ccccc1Cl,-1,-5,10,-6,35*
CN(C)CC#Cc1ccc([C@H]2[C@@H](CO)N3CCCCN(CC4CCOCC4)C[C@H]23)cc1,4,62*,-8,x,9
O=C(Nc1ccccc1Cl)N1[C@@H]2CNC[C@H]1C2c1ccc(-c2ccccc2)cc1 (stereo partly specified),4,-2,x,x,-4
COc1cc(C(CCN2CCOCC2)c2c(OC)cc(OC)c3c(-c4ccccc4)cc(=O)oc23)cc(OC)c1OC (stereo unspecified),-1,0,6,-13,14
C[C@@H]1CN([C@H](C)CO)S(=O)(=O)c2ccc(C3=CCCC3)cc2O[C@@H]1CN(C)C(=O)CN(C)C,-5,2,-4,x,0
COc1cc(CNc2ccc3[nH]c(=O)[nH]c3c2)cc(Br)c1OCc1ccc(F)cc1,1,-10,-5,1,-4
O=C(C1CCCC1)N1CCCCN2[C@H](CO)[C@@H](c3ccc(-c4ccncc4)cc3)[C@H]2C1,7,6,2,x,0
CO[C@@H]1CN(C)C(=O)c2ccc(NC(=O)NC3CCCCC3)cc2OC[C@@H](C)N(C(=O)NC2CCCCC2)C[C@H]1C,-2,23,4,x,-2
COc1cc(CNc2ncc(-c3ccc(Br)cc3)n2C)cc(OC)c1O,-6,-6,10,-5,25*
CCC(=O)Nc1ccc2c(c1)C(=O)N(C)[C@H]1CC[C@@H](CC(=O)NCc3ccccc3)O[C@@H]1CO2,3,-3,-1,x,2
Cc1noc(C)c1S(=O)(=O)N(C)C[C@H]1OCc2ccccc2-c2c(n(C)c3ccccc23)C(=O)N([C@@H](C)CO)C[C@H]1C,0,8,-8,x,1
Fc1cccc(CN2C[C@@H]3N[C@H](C2)C3c2ccc(-c3ccccc3)cc2)c1 (stereo partly specified),-32,84*!,x,x,11
CCC(=O)N1CC2(CN(Cc3ccccc3Cl)C2)c2c([nH]c3cc(OC)ccc23)[C@H]1CO,-1,21,x,x,30*
C[C@H](CO)N1C[C@H](C)[C@H](CN(C)C(=O)NC2CCCCC2)OCCCC[C@H](C)Oc2ccc(NS(=O)(=O)c3cn(C)cn3)cc2C1=O,10,15,-8,x,-3
CCOC(=O)/C(=N\Nc1ncnc2ccccc12)c1ccc(C)cc1,19,-86,-9,-14,42*
SMILES,S100A4 inh HTS,RAD52 inh,RAD54 branch,dFosB activator,AF4-AF9 inh
C#CCOCCOCCOCCNc1nc(N2CCN(C(=O)[C@H]([C@@H](C)CC)n3cc(CCC(=O)O)nn3)CC2)nc(N2CCN(C(=O)[C@H](CCCCN)n3cc(CCCC)nn3)CC2)n1,-1,12,-8,-17,-4
COc1cccc(COC(=O)c2ccc(S(=O)(=O)N3CCC(C)CC3)cc2)c1OC,4,5,-4,6,-16
COc1ccc(OC)c(Nc2c3ccccc3nc3ccccc23)c1,5,34,32,37*,40*
COc1cc(NCCCC(C)N)c2ncccc2c1 (stereo unspecified),x,x,69*,4,x
COc1ccc(NC(=O)N2C[C@@H]3N[C@H](C2)C3c2ccc(-c3cccc(OC)c3)cc2)cc1 (stereo partly specified),-13,54*!,x,x,5
CC(=O)NC(c1ccc(C)cc1)c1cc(Cl)c2cccnc2c1O (stereo unspecified),-2,-5,8,-9,-3
CC(C)Cc1cc(C(=O)NCCCN2CCOCC2)no1,151*,1,-1,-6,0
COc1ccc2c3c([nH]c2c1)[C@@H](CO)N(C(=O)Nc1ccc(F)cc1)CC31CN(Cc2ccccc2OC)C1,x,x,x,x,51*
CCn1cc(C(=O)C(F)(F)F)c2ccccc21,x,x,4,3,x
C[C@@H]1CN([C@@H](C)CO)C(=O)Cc2cc(NS(=O)(=O)c3cccs3)ccc2O[C@H]1CN(C)C(=O)Nc1ccc2c(c1)OCO2,2,8,3,x,0
CO[C@H]1CN(C)C(=O)c2ccc(NC(=O)Nc3cc(Cl)cc(Cl)c3)cc2OC[C@@H](C)NC[C@H]1C,8,64*,15,x,x
CN(C)CC#Cc1ccc([C@@H]2[C@@H](CO)N3CCCCN(CC4CC4)C[C@@H]23)cc1,-6,71*,-3,x,26*
O=C(c1ccccc1F)N1CC(=O)N2[C@@H](CO)[C@H](c3ccc(C#Cc4ccccc4)cc3)[C@@H]2C1,79*,-36,x,x,-4
COC(=O)c1ccc(NC(=O)c2cccc(N3C(=O)C4C5C=CC(C6CC56)C4C3=O)c2)cc1 (stereo unspecified),1,2,-13,28*,1
C[C@H]1CN([C@@H](C)CO)C(=O)Cc2cc(NC(=O)CCCN(C)C)ccc2O[C@@H]1CN(C)Cc1ccc(Oc2ccccc2)cc1,-5,52*,20,x,12
